Fewer inactive variants are shown than the library holds.
B1: tRNA (parent)
chain: GUUCCGUUGGCGUAAUGGUAACGCGUCUCCCUCCUAAGGAGAAGACUGCGGGUUCGAGUCCCGUACGGAACG

Variants of: B1
Test: yeast fitness relative to wild type (ratio to wild type); higher = fitter; tRNA-Arg(CCU), competitive growth, 37 C, YPD
How it was run: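 Start and end populations of a pooled competition were compared by 100-nucleotide paired-end sequencing of gene amplicons. The Saccharomyces cerevisiae strains carried tRNA-Arg(CCU) gene variants at the native genomic locus, synthesised with a 3% per-site mutation rate at 69 sites, and competed in YPD at 37°C for 24 hours in six parallel replicates. Darwinian fitness relative to wild type was based on the change in genotype frequencies. Genotypes required ≥ 100 starting reads, and estimates < 0.5 were set to 0.5.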

GUUCCGUUGGCGUAAUGGUUAAGCGUCUCCCUCCUAAGGAGAAGACUGCGGGUUCGAGUCAGGUACGAAACG [A20U C22A C61A C62G G68A] and GUUCCGUUGGCGUAAUGGUUACGCGUCUAACUCCUAAGGAGAAGACUGCGGGGUCGAGUCCGGUACGGAACG [A20U C29A C30A U53G C62G] cannot be ordered by yeast fitness: at most 0.5 for the first, at most 0.5 for the second.

Compared with GUUCCGUUGGCGUAAUGGUGACGCGUCUCCCUCCUAAGGAGAAGACUGCGGGUGCGUGUCCCGUACGGAACG [A20G U54G A57U], GUUCCGUUGGCGUAAUGGUUACGCGUCUCCAUCCUAAGGAGAAGACUGCGGAUUCGAGUCCCGUAUGGAACG [A20U C31A G52A C66U] is higher in yeast fitness: at most 0.5 for the first, 0.527 for the second.

GUUCCGUUGGCGUAAUGGUUACGCGUCUCCCUCCUAACGAGAAGACUGCGGGUUCGAGUCCCGUGCGGAACG [A20U G38C A65G] and GUUCCGUUGGCGUAAUGGUUACGCGUCUCCCUCCUAAGGAGAGGACUGCGAGUUCGAGUCCCGUACGGCACG [A20U A43G G51A A69C] cannot be ordered by yeast fitness: at most 0.5 for the first, at most 0.5 for the second.

GUUCCGUUGGCGUAAUGGUUACGCGUCUCCCUCUUAAGGAGUAGACUGCGGGUUCGAGUCCCGUACGGAACG [A20U C34U A42U] and GUUCCGUUGGCGUAAUGGUUACGCGUCUCCCUCCUAAGGAGAAGACUGCGGGUUGGACUCCCGUACGGAACG [A20U C55G G58C] cannot be ordered by yeast fitness: at most 0.5 for the first, at most 0.5 for the second.

Compared with GUUCCGUUGGCGUAAUGGUUAUGCGUCUCCCUCCUAAGGAGAAGACUGCGGGUUCGAGUCCCGUACGGAACG [A20U C22U], GUUCCGUUGGCGUAAUGGUUACGCGUCUCCCUCCUUAGGAGAAGACUGCGGGUUCGAGUCCCGUACGGAACG [A20U A36U] is lower in yeast fitness: 0.716 for the first, 0.639 for the second.

GUUCCGUUGGCGUAAUGGUUACGCGUCUCUCUCCUAAGGAGAAGACUGCGGGUUCGGGUCCCGUUCGGAACG [A20U C30U A57G A65U] and GUUCCGUUGGCGUAAUGGUUACACGUCUCCUUCCUAAGAAGAAGACUGCGGGUUCGAGUCCCGUACGGAACG [A20U G23A C31U G39A] cannot be ordered by yeast fitness: at most 0.5 for the first, at most 0.5 for the second.

GUUCCGUUGGCGUAAUGGUUACGCGUCUCCCUCCUGAGGAGAAGACUCCGGGUUCGAGUCCCGUACCGAACG [A20U A36G G48C G67C] and GUUCCGUUGGCGUAAUGGUUACGCGUCUCCCUCAUAAGGAGAAGACUGCGGGUUCGAGUCCCGUAAGGAACG [A20U C34A C66A] cannot be ordered by yeast fitness: at most 0.5 for the first, at most 0.5 for the second.

GUUCCGUUGGCGUAAUGGUUACGAGUCUCCCUCCUAAGGAGAAGACUGCGCGUUCGAGUCCCGUACGGAACG [A20U C24A G51C] and GUUCCGUUGGCGUAAUGGUUCCGCGUCUCCCUCCUAAGGAGAAGACUGCGGGUUCGAGUCCCGUACAGAACG [A20U A21C G67A] cannot be ordered by yeast fitness: at most 0.5 for the first, at most 0.5 for the second.

Compared with GUUCCGUUGGCGUAAUGGUUAGACGUCUCCCUCCUAAGGAGAUGACUGCAGGUUCGAGUCCCGUACGGAACG [A20U C22G G23A A43U G50A], GUUCCGUUGGCGUAAUGGUGACGCGUCGCCUUCCUAAGGAGAAGACUGCGGGUUCGAGUCCCGUACGGAACG [A20G U28G C31U] is higher in yeast fitness: at most 0.5 for the first, 0.588 for the second.

Compared with GUUCCGUUGGCGUAAUGGUUACGCGUCUCCCUCCUAAGGAGAAGACUGCGGGUUCGAGUCUCGUACGGAACG [A20U C61U], GUUCCGUUGGCGUAAUGGUGACGCGUCUCCCUCCUAAGGAGAAGACUGCGGGUUCGAGUCCCGGACGAACCG [A20G U64G G68A A70C] is lower in yeast fitness: 0.836 for the first, at most 0.5 for the second.

Compared with GUUCCGUUGGCGUAAUGGUUACGCGUCUCCUUCCUAAGGAGAAGACUGUGGGUUCGAGUCCCGUACGGAACG [A20U C31U C49U], GUUCCGUUGGCGUAAUGGUUACGCGUCUCCCUCCUAAGGAGAAGACUGCGAGUUCGAGUCGCGUACGGAACG [A20U G51A C61G] is lower in yeast fitness: 0.773 for the first, at most 0.5 for the second.

Compared with GUUCCGUUGGCGUAAUGGUUACGCGUCUCCCUCCUAAGGGGAAGACUGCGGGUUCGAGUCCCGUACGGAACG [A20U A40G], GUUCCGUUGGCGUAAUGGUUACGCGUCUCCCUCCUACCGAGAAGACUGCGGGUUCGAGUCCCGUACGGAACG [A20U A37C G38C] is lower in yeast fitness: 0.903 for the first, at most 0.5 for the second.

Going from GUUCCGUUGGCGUAAUGGUGACGCGUCUCCCUCCUAAGGAGAAGACUGCGGGUCCGAGUCCCGUACGGACCG [A20G U54C A70C] to GUUCCGUUGGCGUAAUGGUUAUGCGUCUCCCUCCUAAGGAGAAGACAGCGGGUUCGAGUCCCGUACGGAACG [A20U C22U U47A], the yeast fitness falls from 0.578 to at most 0.5.

First: GUUCCGUUGGCGUAAUGGUUACGCGUCUACCUCCUAAGGAGAAGACUGCGGGUUCGAGUCCCGUACGGAACG [A20U C29A]
Second: GUUCCGUUGGCGUAAUGGUUACGCGUCUCCCUCCUAAGGAGAAGACUGCGGGUUCGAGUCCUGUCCGGAACG [A20U C62U A65C]
The yeast fitness of the first is higher: 0.797 for the first, 0.682 for the second.

First: GUUCCGUUGGCGUAAUGGUUGCGCGUCUCCCUCCUAAGGAGAAGACUGCGGGUUCGAGUCUCGUACGGAACG [A20U A21G C61U]
Second: GUUCCGUUGGCGUAAUGGUUACGCGUCUCCCUCCUAAGGAGAAUACUGCGGGUUCGUAUCCCGUAGGGAACG [A20U G44U A57U G58A C66G]
The yeast fitness of the first is lower: at most 0.5 for the first, 0.518 for the second.

Going from GUUCCGUUGGCGUAAUGGUUACGCGUGUACCUCCUAAGGAGAAGACUGCGGGUUCGAAUCCCGUACGGAACG [A20U C27G C29A G58A] to GUUCCGUUGGCGUAAUGGUUACGCGUCUCCCUCCUAAGGAGAAGAAUGCGGGUUCGAGUCCCGUACGGAACG [A20U C46A], the yeast fitness rises from at most 0.5 to 0.858.

GUUCCGUUGGCGUAAUGGUUACGCGUCUAACUCCUAAGGAGAAGACUGCGGGUUCGAGUCCCGUACGGAACG [A20U C29A C30A] and GUUCCGUUGGCGUAAUGGUUACGCGUCUCCCUACUAAGGAGAAGACUGCGGGUUCGAGUCCCGUAAGGAACG [A20U C33A C66A] cannot be ordered by yeast fitness: at most 0.5 for the first, at most 0.5 for the second.

First: GUUCCGUUGGCGUAAUGGUUACGCGUCUCCGUCCUAAGGCGAAGACUGCGGGUUCGAGUCCCGUACGGAACG [A20U C31G A40C]
Second: GUUCCGUUGGCGUAAUGGUUACGCGUCUCCCUCCUGAGGAGAUGACUGCGGGUUCGAGUCCCGUACGGAACG [A20U A36G A43U]
The yeast fitness of the first is lower: at most 0.5 for the first, 0.601 for the second.

Variant GUUCCGUUGGCGUAAUGGUUACGCGUCUCCCUCCUAAGAAGAAGCCUGCGGGUUCGCGUCCCGUACGCAACG [A20U G39A A45C A57C G68C] has a yeast fitness of at most 0.5.

— the RNAGym collection of RNA variant scans (doi:10.1126/science.aae0568)
